ARNT TACC3 PPI – disruptors of human ARNT/TACC3 interaction; AlphaScreen His-ARNT PAS-B/GST-TACC3 binding, luminescence; TACC3 fragment carries E629A point mutation; hit rate 0.66% among 390,000; Q9Y6A5; inhibition, % at 9.99 µM;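 active = mean inhibition of replicates at least 50% and at least half of replicates each reaching 50%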;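 also: 0% = complete ARNT plus TACC3 wells and 100% = ARNT alone without TACC3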
CASP6 VEID inh – blocks human caspase-6 cleavage activity. P55212. purified caspase-6, Z-VEID-R110 cleavage fluorescence. inhibition, % at 12.5 µM. hit rate 0.53% among 350,000. AID 686996;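 active = mean inhibition across replicates at least about 35%, with every replicate also reaching that limit, limit read from the data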;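 also: 0% = median of neutral control wells and 100% = no fluorescence left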
Target sequence (P55212 24-179 limits assumed): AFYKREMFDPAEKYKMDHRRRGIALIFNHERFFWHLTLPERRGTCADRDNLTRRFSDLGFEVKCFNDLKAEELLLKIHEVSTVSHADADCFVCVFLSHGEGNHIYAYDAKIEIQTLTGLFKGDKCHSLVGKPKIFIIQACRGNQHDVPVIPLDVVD
Target sequence (P55212 194-293 limits assumed): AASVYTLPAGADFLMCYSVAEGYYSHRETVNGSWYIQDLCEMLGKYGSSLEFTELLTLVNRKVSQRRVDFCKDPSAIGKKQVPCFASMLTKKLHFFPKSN
PGC1a acetyl inh – lowers PGC1a acetylation signal in U2OS cells. AlphaScreen anti-acetyl-lysine; with virally co-expressed GCN5 acetyltransferase. inhibition, % at 15.6 µM. hit rate 0.17% among 350,000;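 active = every replicate shows inhibition of at least 40%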;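 also: 0% = neutral control wells and 100% = positive control wells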
S100A4 MyoIIA – S100A4-myosin IIA interaction inhibition. inhibition, % at 10.7 µM. AID 652163. hit rate 0.14% among 360,000. S100A4/TAMRA-MyoIIA peptide fluorescence polarization;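 active = mean inhibition of at least 70% across replicates, with every replicate also reaching that level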
Target sequence (P26447 whole entry, looked up): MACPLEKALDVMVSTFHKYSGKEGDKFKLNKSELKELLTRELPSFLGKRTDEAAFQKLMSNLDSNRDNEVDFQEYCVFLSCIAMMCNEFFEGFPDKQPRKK
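Material: human S100A4 monomer with TAMRA-labelled myosin IIA peptide; buffer or medium: HEPES pH 7.2 with CaCl2, KCl, NaCl, DTT, Triton; compound dosing: one concentration per compound; schedule: 5 min incubation before reading; benchmarks: neutral control DMSO, positive control TFP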
ERAP1 inh – blocks human ERAP1 aminopeptidase activity | AID 652197 | inhibition, % at 10.7 µM | hit rate 0.15% among 340,000 | recombinant ERAP1, Leu-AMC fluorescence, 60 min | Q9NZ08;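 active = mean replicate inhibition of at least 30%, or all replicates individually reaching that 30% level; inactive = mean below 30% and not every replicate reaching it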;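 also: 0% = neutral control wells and 100% = L-leucinethiol positive control wells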
Ecoli rRNA inh – inhibitors of bacterial rRNA selective over humanized ribosomes; E. coli WT GFP vs humanized-ribosome RFP mutants, fluorescence, 24 h; stronger effect = lower value; DMSO median 0, no signal -100; GFP signal change (wild-type ribosome), % (no concentration beside the values); hit rate 1.6% among 350,000; AID 720706;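 active = significant combined selectivity score with lowered wild-type GFP, culture density cut under 30%, mutant RFP and density less affected; inactive = any of these conditions unmet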
An asterisk follows results filed as active; ! = not active in a repeat. A selection: hits, their analogues and other compounds. The true share with any hit is near 2.4%.

COC(=O)[C@H]1[C@H](CO)[C@H]2Cn3c(ccc(C4=CCCC4)c3=O)[C@@H]1N2Cc1ccccn1 was read as ARNT TACC3 PPI 3, CASP6 VEID inh 4, S100A4 MyoIIA -49, ERAP1 inh 0 and Ecoli rRNA inh 5.
`COc1ccc(Oc2cc(NC(=O)c3nn(C)cc3[N+](=O)[O-])cc([N+](=O)[O-])c2)cc1` gave ARNT TACC3 PPI -4, CASP6 VEID inh 1, PGC1a acetyl inh 78*, S100A4 MyoIIA 0, ERAP1 inh 0 and Ecoli rRNA inh -2.
`COc1ccc(NP(=O)(Oc2cccc(C)c2)Oc2cccc(C)c2)cc1OC` gave ARNT TACC3 PPI 1, CASP6 VEID inh 2, PGC1a acetyl inh -16, S100A4 MyoIIA -1, ERAP1 inh 11 and Ecoli rRNA inh -18*.
`O=C1C(=O)c2cccc3cccc1c23` gave ARNT TACC3 PPI -5, CASP6 VEID inh 0, S100A4 MyoIIA 7, ERAP1 inh 0 and Ecoli rRNA inh -3.
Screening O=C(N/N=C/c1c(O)n(Cc2ccccc2)c(=O)[nH]c1=O)c1ccncc1 returned CASP6 VEID inh -3, PGC1a acetyl inh -7, S100A4 MyoIIA -6, ERAP1 inh -1 and Ecoli rRNA inh 6.
COc1cc(/C=C/c2nc3ccccc3c(=O)n2-c2ccc(O)cc2)ccc1O was read as ARNT TACC3 PPI -2, CASP6 VEID inh 4, PGC1a acetyl inh -12, S100A4 MyoIIA 3, ERAP1 inh 3 and Ecoli rRNA inh -1.
`O=C(N/N=C/c1c(O)n(Cc2ccc(F)cc2)c(=O)[nH]c1=O)c1ccccc1` gave ARNT TACC3 PPI 50*, CASP6 VEID inh -1, PGC1a acetyl inh -7, S100A4 MyoIIA 4, ERAP1 inh -1 and Ecoli rRNA inh 16.
Screening CCn1nc(-c2ccccc2)nc2c(=O)n(C)c(=O)nc1-2 returned ARNT TACC3 PPI -40 and PGC1a acetyl inh -4.
For O=C(Cc1ccccc1)N1CCCCN2[C@H](CO)[C@@H](c3ccc(C#Cc4ccccc4)cc3)[C@H]2C1 the results were ARNT TACC3 PPI -20, CASP6 VEID inh 54*, PGC1a acetyl inh -5, S100A4 MyoIIA -1, ERAP1 inh -4 and Ecoli rRNA inh -58.
For O=C1C(=O)c2ccccc2-c2ccccc21 the results were ARNT TACC3 PPI -31, CASP6 VEID inh 54*, PGC1a acetyl inh 38, S100A4 MyoIIA 3 and ERAP1 inh 0.
O=C(O)[C@@H]1[C@@H](CO)[C@@H]2Cn3c(ccc(-c4ccccc4)c3=O)[C@H]1N2S(=O)(=O)c1ccccc1F was read as ARNT TACC3 PPI 10, CASP6 VEID inh 0, S100A4 MyoIIA 1, ERAP1 inh 1 and Ecoli rRNA inh 2.
`CC=Cc1ccc2n(c1=O)C[C@H]1[C@H](CO)[C@@H](C(=O)OC)[C@@H]2N1C(=O)CC1CC1` (mixture of isomers) gave ARNT TACC3 PPI -3, CASP6 VEID inh -2, PGC1a acetyl inh -1, S100A4 MyoIIA -5, ERAP1 inh 2 and Ecoli rRNA inh 1.
`CCOC(=O)c1cnc(SCc2ccc(Cl)c(Cl)c2)nc1N1CC1` gave ARNT TACC3 PPI -5, CASP6 VEID inh -5, PGC1a acetyl inh 0, S100A4 MyoIIA -2, ERAP1 inh -5 and Ecoli rRNA inh -7.9*.
`C/C=C/c1ccc([C@H]2[C@@H](CO)N3CCCCN(C(=O)Cc4ccncc4)C[C@@H]23)cc1` gave ARNT TACC3 PPI -3, CASP6 VEID inh -2, PGC1a acetyl inh -1, S100A4 MyoIIA -1, ERAP1 inh 3 and Ecoli rRNA inh 1.
CC=Cc1ccc2n(c1=O)C[C@@H]1[C@@H](CO)[C@H](C(=O)OC)[C@H]2N1S(=O)(=O)c1cccc(C)c1 (mixture of isomers) was read as ARNT TACC3 PPI -2, CASP6 VEID inh 2, S100A4 MyoIIA 6, ERAP1 inh 2 and Ecoli rRNA inh 1.
COc1ccc(C(CNC(=O)Cc2ccc(Cl)c(Cl)c2)N2CCCCC2)cc1 (configuration not stated) was read as ARNT TACC3 PPI 5, CASP6 VEID inh -5, S100A4 MyoIIA -13, ERAP1 inh -4 and Ecoli rRNA inh -32.
Screening COc1ccc(-n2c(/C=C/c3ccc(O)c(O)c3)nc3ccccc3c2=O)cc1 returned ARNT TACC3 PPI 1, CASP6 VEID inh 17, S100A4 MyoIIA -4, ERAP1 inh 0 and Ecoli rRNA inh -21*.
For O=C(O)[C@@H]1[C@@H](CO)[C@@H]2Cn3c(ccc(-c4cccc(F)c4)c3=O)[C@H]1N2CCc1ccccc1 the results were ARNT TACC3 PPI 8, CASP6 VEID inh 3, PGC1a acetyl inh -1, S100A4 MyoIIA 5, ERAP1 inh 3 and Ecoli rRNA inh -3.
Screening CC(=O)NC1=C(N2CC2C)C(=O)C(NC(C)=O)=C(N2CC2C)C1=O (configuration not stated) returned ARNT TACC3 PPI 8.8*, CASP6 VEID inh 38*, PGC1a acetyl inh 2, S100A4 MyoIIA -8, ERAP1 inh -1 and Ecoli rRNA inh 23.
For CCCCC(=O)N/N=C/c1c(O)n(Cc2ccc(F)cc2)c(=O)[nH]c1=O the results were ARNT TACC3 PPI 69*, CASP6 VEID inh -4, S100A4 MyoIIA -4 and Ecoli rRNA inh -27*.
For COc1ccc(CC2C(=O)NC(C)C(=O)N(C)C3C(=O)N(C)C(Cc4ccc(O)c(c4)Oc4ccc(cc4)C3O)C(=O)NC(C)C(=O)NC(C)C(=O)N2C)cc1 (configuration not stated) the results were ARNT TACC3 PPI -6, CASP6 VEID inh 4, PGC1a acetyl inh 76*, S100A4 MyoIIA 0, ERAP1 inh -1 and Ecoli rRNA inh 7.
For Cc1nc2c(=O)n(C)c(=O)nc-2n(C)n1 the results were ARNT TACC3 PPI 19 and PGC1a acetyl inh 78*.
`Cc1cccc(OP(=O)(Nc2ccc(F)cc2)Oc2cccc(C)c2)c1` gave ARNT TACC3 PPI -4, CASP6 VEID inh -1, S100A4 MyoIIA 1, ERAP1 inh 0 and Ecoli rRNA inh -33.
Screening CN1CC[C@@]2(C)c3cc(O)ccc3N(C)[C@@H]12 returned ARNT TACC3 PPI 47*!, CASP6 VEID inh 17, PGC1a acetyl inh 23, S100A4 MyoIIA 37, ERAP1 inh -1 and Ecoli rRNA inh -4.
`O=c1c2ccccc2[se]n1-c1ccccc1` gave ARNT TACC3 PPI 1, PGC1a acetyl inh -1, S100A4 MyoIIA -5 and ERAP1 inh 75*.
O=C(COC(=O)Cc1ccccc1)Nc1cc(S(=O)(=O)N2CCCCC2)ccc1Cl was read as ARNT TACC3 PPI 0, CASP6 VEID inh 71*, S100A4 MyoIIA -9, ERAP1 inh 4 and Ecoli rRNA inh 0.
For NCCc1c(Cc2ccccc2)[nH]c2ccccc12 the results were CASP6 VEID inh 0, PGC1a acetyl inh 13, S100A4 MyoIIA 1, ERAP1 inh -3 and Ecoli rRNA inh -20*.
